# Assay results from publication PMC2151622 (The Journal of General Physiology, 2007).
# Where a chain is given by its changes, count along the chain named. Read-outs that look alike come from different tables or passages of the source.
# What was measured:
# Assay type in all cases: cell-based, rabbit
# D444C-EAAC1 = target: T1, D444C-EAAC1 (Oryctolagus cuniculus, UniProt P31597, D444C); test: Blockade of sodium-dependent transient currents; conditions: for Decay time of transient currents blocked: at −100 mV
# T1 sequence (P31597 1-524 D444C): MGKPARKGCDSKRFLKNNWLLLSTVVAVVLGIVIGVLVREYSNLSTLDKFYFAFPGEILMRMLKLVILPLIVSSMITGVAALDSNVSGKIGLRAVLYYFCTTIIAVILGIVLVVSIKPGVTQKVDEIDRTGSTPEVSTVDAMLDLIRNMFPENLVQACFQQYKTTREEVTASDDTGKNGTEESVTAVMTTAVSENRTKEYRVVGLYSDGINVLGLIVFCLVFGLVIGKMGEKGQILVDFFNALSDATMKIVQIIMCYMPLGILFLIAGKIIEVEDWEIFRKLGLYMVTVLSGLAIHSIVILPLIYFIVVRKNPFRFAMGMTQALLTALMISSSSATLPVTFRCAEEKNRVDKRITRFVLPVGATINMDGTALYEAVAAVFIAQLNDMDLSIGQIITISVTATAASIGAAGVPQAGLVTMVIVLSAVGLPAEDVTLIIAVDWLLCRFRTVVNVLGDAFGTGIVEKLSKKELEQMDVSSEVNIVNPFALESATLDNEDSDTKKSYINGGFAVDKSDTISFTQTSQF
# Outline: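 Steps from −25 mV to −100…+40 mV. Transients taken as current without minus current with compound. Charge is the sum of integrals at −100 and +40 mV, normalised to 10 mM of the same compound. IC50 from a generalized Hill fit; decay from a first-order exponential; 3–10 oocytes.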
# D444S-EAAC1 = target: T2, D444S-EAAC1 (Oryctolagus cuniculus, UniProt P31597, D444S); test: Blockade of sodium-dependent transient currents; conditions: for Decay time of transient currents blocked: at −100 mV
# T2 sequence (P31597 1-524 D444S): T1 sequence (P31597 1-524 D444C) with C444S
# Outline: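 Oocytes expressing the mutant were clamped in sodium ND96 and given 250-ms pulses from −25 mV to −100…+40 mV, with and without compound; TBOA was added to a stopped bath. Isolated transients (without minus with compound) were integrated at −100 and +40 mV and summed. Charge was normalised to 10 mM of each compound and Hill-fitted; 4–6 oocytes. Decay came from an exponential fit; 3–10 oocytes.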
# D444E-EAAC1 = target: T3, D444E-EAAC1 (Oryctolagus cuniculus, UniProt P31597, D444E); test: Blockade of sodium-dependent transient currents
# T3 sequence (P31597 1-524 D444E): T1 sequence (P31597 1-524 D444C) with C444E
# Outline: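 Oocytes expressing the mutant were voltage clamped in ND96 (pH 7.5, HEPES) and stepped from −25 mV. Transients are buffer current minus buffer-plus-compound current. Charge is the sum of current–time integrals at −100 and +80 mV, normalised to 1 mM L-aspartate or 15 mM succinate, and fitted to a generalized Hill equation. Decay constants come from a first-order exponential fit; mean ± SEM of 3–10 oocytes.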
# WT-EAAC1 = target: T4, WT-EAAC1 (Oryctolagus cuniculus, UniProt P31597); conditions: NaSCN-based buffer
# T4 sequence (P31597 1-524): T1 sequence (P31597 1-524 D444C) with C444D
# Outline: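 Two-electrode voltage clamp of oocytes in buffer with all NaCl replaced by NaSCN, grounded through a 2% agarose/2 M KCl bridge. Compounds were 2 mM; TBOA (10 μM) was added to a stopped bath. Steps from −25 mV to −100…+40 mV. Net steady-state current (with minus without) was normalised to the L-aspartate current at +40 mV; mean ± SEM of 3 oocytes (L-aspartate n = 6).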
# D444N mutant EAAC1 = target: T5, D444N mutant EAAC1 (Oryctolagus cuniculus, UniProt P31597, D444N); test: Blockade of transient currents
# T5 sequence (P31597 1-524 D444N): T1 sequence (P31597 1-524 D444C) with C444N
# T448A mutant EAAC1 = target: T6, T448A mutant EAAC1 (Oryctolagus cuniculus, UniProt P31597, T448A); test: Uptake of D-[3H]-aspartate in Xenopus laevis oocytes expressing T448A; conditions: 20 min in ND96
# T6 sequence (P31597 1-524 T448A): T1 sequence (P31597 1-524 D444C) with C444D, T448A
# D444C mutant EAAC1 = target: T7, D444C mutant EAAC1 (Oryctolagus cuniculus, UniProt P31597, D444C); conditions: 10 min
# T7 sequence (P31597 1-524 D444C): T1 sequence (P31597 1-524 D444C)
structure (smiles),measurement,setting,value
"N[C@H](C(=O)O)[C@H](OCc1ccccc1)C(=O)O (racemic) [TBOA, DL-threo-β-benzyloxyaspartate]",Decay time of transient currents blocked,"D444C-EAAC1; D444C, 10 μM D,L-TBOA",4.8 ± 0.3 ms
same,IC50,"D444C-EAAC1; read-out: IC50 for substrates/blockers of charge movements, D444C, Xenopus oocytes, mean ± SEM",1.9 ± 0.2 µM
same,Decay time of transient currents blocked,"D444S-EAAC1; D444S, 160 μM D,L-TBOA",6 ± 0.6 ms
same,IC50,"D444S-EAAC1; read-out: IC50 for substrates/blockers of charge movements, D444S, Xenopus oocytes, mean ± SEM",31 ± 8 µM
same,Decay time of transient currents blocked,"D444E-EAAC1; 10 μM D,L-TBOA, at +80 mV",5.6 ± 1.2 ms
same,IC50,"D444E-EAAC1; read-out: IC50 for substrates/blockers of charge movements, Xenopus oocytes, mean ± SEM",1.8 ± 0.4 µM
same,Effect on the anion conductance,"WT-EAAC1; 10 μM D,L-TBOA",decreased
"O=C(O)CCCC(=O)O [Glutarate, glutarate]",IC50,D444C-EAAC1,260 ± 40 µM
same,Inhibition of transient currents of similar size as succinate,"D444S-EAAC1; D444S, 2 mM, unpublished data",capable of inhibiting
"N[C@@H](CCC(=O)O)C(=O)O [L-Glutamate, L-glutamate]",IC50,D444C-EAAC1,29 ± 3 µM
same,Decay time of transient currents blocked,"D444C-EAAC1; D444C, 10 mM compound",17.7 ± 1 ms
same,IC50,D444S-EAAC1,1220 ± 160 µM
same,Decay time of transient currents blocked,"D444S-EAAC1; D444S, 10 mM compound",11.0 ± 1.2 ms
same,IC50,D444N mutant EAAC1,718 ± 217 µM
same,IC50,"D444E-EAAC1; IC50 for substrates/blockers of charge movements, Xenopus oocytes, mean ± SEM",24.4 ± 2.2 µM
"[3H]C(C(=O)O)C([3H])(N)C(=O)O [D-[^3H]-aspartate, D-[2,3-^3H]-aspartic acid]",Uptake of D-[3H]-aspartate relative to WT,T448A mutant EAAC1,~20%
same,D-[3H]-aspartate uptake relative to WT-EAAC1,D444C mutant EAAC1,~5%
"N[C@H](CC(=O)O)C(=O)O [D-Aspartate, D-aspartate]",IC50,D444C-EAAC1,8 ± 1 µM
same,Decay time of transient currents blocked,"D444C-EAAC1; D444C, 10 mM compound",18.4 ± 1 ms
same,IC50,D444S-EAAC1,1370 ± 360 µM
same,Decay time of transient currents blocked,"D444S-EAAC1; D444S, 10 mM compound",12.8 ± 0.6 ms
NCCCC(=O)O [GABA],Inhibition of the transient currents,"D444S-EAAC1; D444S, 5 mM, sodium 96 mM",unable to inhibit
same,Effect on the anion conductance,WT-EAAC1; 2 mM,not seen
